From ChEMBL document CHEMBL3098111, “Discovery of 2,5-diarylnicotinamides as selective orexin-2 receptor antagonists (2-SORAs)” (Bioorg Med Chem Lett, 2013)

Experiments:
[1] = Half life in rat; format: ADME, organism-based; settings: in vivo
[2] = Clearance in rat; format: ADME, organism-based; settings: in vivo
[3] = Oral bioavailability in rat; format: ADME, organism-based; settings: in vivo
[4] = Ratio of drug level in brain to plasma in rat at 3 mg/kg, po after 1 hr; format: ADME, organism-based; parameters: dose 3 mg/kg, route oral; settings: read-out: BPR
Orexin receptor type 2 [5] = molecular target: T1, Orexin receptor type 2 (Homo sapiens, UniProt O43614); assay: Displacement of [3H]SB-674042 from human orexin-2 receptor after 60 mins by scintillation counting analysis
T1 sequence (O43614 whole entry): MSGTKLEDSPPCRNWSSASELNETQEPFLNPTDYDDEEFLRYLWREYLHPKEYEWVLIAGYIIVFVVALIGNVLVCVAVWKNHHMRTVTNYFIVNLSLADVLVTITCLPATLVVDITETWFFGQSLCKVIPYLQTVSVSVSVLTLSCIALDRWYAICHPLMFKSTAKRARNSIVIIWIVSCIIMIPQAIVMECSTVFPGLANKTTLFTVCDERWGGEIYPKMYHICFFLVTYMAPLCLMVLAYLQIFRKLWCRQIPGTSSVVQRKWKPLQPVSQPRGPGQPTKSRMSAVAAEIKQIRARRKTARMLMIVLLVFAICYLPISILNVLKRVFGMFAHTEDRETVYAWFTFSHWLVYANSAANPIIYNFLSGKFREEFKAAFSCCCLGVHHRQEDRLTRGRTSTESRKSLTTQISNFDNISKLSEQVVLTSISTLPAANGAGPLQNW
Summary of the method: (§1)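 Radioligand binding on membranes from human cells overexpressing the orexin receptor. Inhibition of high-affinity radioligand binding measured and expressed as Ki.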

[6] = molecular target: T2, Orexin/Hypocretin receptor type 1 (Homo sapiens, UniProt O43613); assay: Displacement of [3H]SB-674042 from human orexin-1 receptor after 60 mins by scintillation counting analysis; summary of the method: as §1
T2 sequence (O43613 whole entry): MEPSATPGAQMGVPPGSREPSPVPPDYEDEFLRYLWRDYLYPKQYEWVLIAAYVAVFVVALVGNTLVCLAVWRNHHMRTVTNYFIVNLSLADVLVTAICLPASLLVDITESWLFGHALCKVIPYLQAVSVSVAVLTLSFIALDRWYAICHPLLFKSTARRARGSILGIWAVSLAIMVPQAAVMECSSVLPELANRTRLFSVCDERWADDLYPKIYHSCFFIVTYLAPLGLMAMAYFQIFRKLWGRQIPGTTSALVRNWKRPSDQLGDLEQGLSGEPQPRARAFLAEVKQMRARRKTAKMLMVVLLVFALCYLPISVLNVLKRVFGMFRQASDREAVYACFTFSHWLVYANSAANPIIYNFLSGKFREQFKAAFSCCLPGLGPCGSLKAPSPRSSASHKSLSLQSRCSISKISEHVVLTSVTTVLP

Homo sapiens = species on record: Homo sapiens; assay: Selectivity ratio of Ki for human orexin-1 receptor to Ki for human orexin-2 receptor
Summary of the method: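 Radioligand binding: a high-affinity radioligand was bound to membranes from human cells overexpressing OX1R or OX2R, and inhibition of that binding was measured and expressed as Ki. The ratio is the OX1R Ki divided by the OX2R Ki.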

MDR1 (P-gp, ABCB1) = MDR1 (P-gp, ABCB1) (Homo sapiens, UniProt P08183); assay: Activity at human MDR1 expressed in pig LLC-PK cells assessed as efflux ratio of permeability from basolateral to apical side over apical to basolateral side; format: ADME, cell-based; settings: LLC-PK1
[7] = molecular target: T2, Orexin/Hypocretin receptor type 1; assay: Antagonist activity at human orexin-1 receptor assessed as inhibition of orexin-A-induced intracellular calcium mobilization after 30 mins by cell-based FLIPR assay; format: functional
Summary of the method: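 Cell-based FLIPR functional assay in orexin receptor-expressing cells, with Ca2+ flux as the read-out of orexin-driven receptor activation.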

[8] = Inhibition of guinea pig adenosine transporter; parameters: species or system Cavia porcellus
MAO-B = MAO-B (Homo sapiens, UniProt P27338); assay: Inhibition of human MAO-B at 10 uM relative to control
Mu-type opioid receptor = Mu-type opioid receptor (Homo sapiens, UniProt P35372); assay: Inhibition of human mu opioid receptor
hERG (KCNH2) [9] = molecular target: T3, hERG (KCNH2) (Homo sapiens, UniProt Q12809); assay: Inhibition of human ERG at 0.1 uM relative to control
[10] = Cmax in rat EEG model at 15 mg/kg, po; format: ADME, organism-based; parameters: dose 15 mg/kg, route oral; settings: in vivo
[11] = molecular target: L-type calcium channel, benzothiazepine binding site (Rattus norvegicus, UniProt P22002+P27732+Q02485); assay: Inhibition of rat L-type calcium channel benzothiazepine binding site at 10 uM relative to control
hERG (KCNH2) [12] = molecular target: T3, hERG (KCNH2); assay: Inhibition of human ERG at 10 nM relative to control
[13] = molecular target: Voltage-gated inwardly rectifying potassium channel KCNH2 (Homo sapiens, UniProt Q12809); assay: Inhibition of human ERG
hERG (KCNH2) [14] = molecular target: T3, hERG (KCNH2); assay: Inhibition of human ERG at 1 uM relative to control
[15] = molecular target: 5-hydroxytryptamine receptor 2B (Homo sapiens, UniProt P41595); assay: Inhibition of human 5-HT2B receptor
[16] = Inhibition of rabbit monoamine transporter; parameters: species or system Oryctolagus cuniculus
Nucleic Acid = assay: Ratio of drug level in CSF to plasma in rat at 3 mg/kg, po after 1 hr; format: ADME, organism-based; parameters: dose 3 mg/kg, route oral
[17] = Fraction unbound in human plasma by equilibrium dialysis method; format: ADME, cell-free
[18] = molecular target: L-type calcium channel, phenylalkylamine binding site (Rattus norvegicus, UniProt P22002+P27732+Q02485); assay: Inhibition of rat L-type calcium channel phenylalkylamine binding site at 10 uM relative to control
D(3) dopamine receptor = D(3) dopamine receptor (Homo sapiens, UniProt P35462); assay: Inhibition of human dopamine D3 receptor
MAO-A = MAO-A (Homo sapiens, UniProt P21397); assay: Inhibition of human MAO-A at 10 uM relative to control
[19] = molecular target: L-type calcium channel, dihydropyridine binding site (Rattus norvegicus, UniProt P22002+P27732+Q02485); assay: Inhibition of rat L-type calcium channel dihydropyridine binding site at 10 uM relative to control
[20] = Fraction unbound in rat plasma by equilibrium dialysis method; format: ADME, cell-free
Orexin receptor type 2 [21] = molecular target: T1, Orexin receptor type 2; assay: Antagonist activity at human orexin-2 receptor assessed as inhibition of orexin-A-induced intracellular calcium mobilization after 30 mins by cell-based FLIPR assay; format: functional
[22] = molecular target: 5-hydroxytryptamine receptor 1B (Rattus norvegicus, UniProt P28564); assay: Inhibition of rat 5-HT1B receptor
[23] = Lipophilicity, log P of the compound; format: physicochemical; settings: octanol/water
[24] = AUC in rat EEG model at 15 mg/kg, po; format: ADME, organism-based; parameters: dose 15 mg/kg, route oral; settings: in vivo
[25] = molecular target: 5-hydroxytryptamine receptor 1A (Homo sapiens, UniProt P08908); assay: Inhibition of human 5-HT1A receptor
hERG (KCNH2) [26] = molecular target: T3, hERG (KCNH2); assay: Inhibition of human ERG at 10 uM relative to control
[27] = Bioavailability in rat at 10 mg/kg; format: ADME, organism-based; settings: in vivo
[28] = Clearance in rat at 10 mg/kg; format: ADME, organism-based; parameters: dose 10 mg/kg; settings: in vivo

T3 sequence (Q12809 whole entry): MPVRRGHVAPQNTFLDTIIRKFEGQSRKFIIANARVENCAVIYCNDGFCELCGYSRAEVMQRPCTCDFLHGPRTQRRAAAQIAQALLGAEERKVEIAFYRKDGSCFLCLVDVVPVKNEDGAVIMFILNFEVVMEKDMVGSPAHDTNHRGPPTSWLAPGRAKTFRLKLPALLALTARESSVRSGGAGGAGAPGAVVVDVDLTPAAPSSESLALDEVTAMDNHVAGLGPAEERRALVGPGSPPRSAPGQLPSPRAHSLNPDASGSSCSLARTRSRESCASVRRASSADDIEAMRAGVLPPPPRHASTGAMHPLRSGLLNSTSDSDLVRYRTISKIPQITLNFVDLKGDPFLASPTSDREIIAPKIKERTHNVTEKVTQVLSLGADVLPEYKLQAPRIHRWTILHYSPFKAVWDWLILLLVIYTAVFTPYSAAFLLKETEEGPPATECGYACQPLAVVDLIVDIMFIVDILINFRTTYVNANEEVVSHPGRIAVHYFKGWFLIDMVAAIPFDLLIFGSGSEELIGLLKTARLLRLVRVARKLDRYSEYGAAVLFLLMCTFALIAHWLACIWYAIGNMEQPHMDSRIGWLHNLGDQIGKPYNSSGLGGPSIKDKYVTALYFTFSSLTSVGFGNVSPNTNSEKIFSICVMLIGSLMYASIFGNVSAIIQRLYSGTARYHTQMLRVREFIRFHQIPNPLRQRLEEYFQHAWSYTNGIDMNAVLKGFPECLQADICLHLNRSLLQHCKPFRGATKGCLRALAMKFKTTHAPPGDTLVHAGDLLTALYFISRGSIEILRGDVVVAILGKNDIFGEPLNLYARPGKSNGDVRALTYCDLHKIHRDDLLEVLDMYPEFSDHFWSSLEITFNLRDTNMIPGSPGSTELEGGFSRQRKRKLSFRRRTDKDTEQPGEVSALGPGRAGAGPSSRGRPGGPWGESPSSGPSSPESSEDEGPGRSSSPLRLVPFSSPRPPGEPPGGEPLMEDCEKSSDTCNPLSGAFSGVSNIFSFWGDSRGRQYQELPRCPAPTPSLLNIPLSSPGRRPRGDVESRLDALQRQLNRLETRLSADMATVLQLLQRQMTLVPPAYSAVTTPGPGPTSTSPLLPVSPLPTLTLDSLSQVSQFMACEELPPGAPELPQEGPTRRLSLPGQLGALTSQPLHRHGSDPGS
Chain of 5-hydroxytryptamine receptor 2B (P41595 whole entry): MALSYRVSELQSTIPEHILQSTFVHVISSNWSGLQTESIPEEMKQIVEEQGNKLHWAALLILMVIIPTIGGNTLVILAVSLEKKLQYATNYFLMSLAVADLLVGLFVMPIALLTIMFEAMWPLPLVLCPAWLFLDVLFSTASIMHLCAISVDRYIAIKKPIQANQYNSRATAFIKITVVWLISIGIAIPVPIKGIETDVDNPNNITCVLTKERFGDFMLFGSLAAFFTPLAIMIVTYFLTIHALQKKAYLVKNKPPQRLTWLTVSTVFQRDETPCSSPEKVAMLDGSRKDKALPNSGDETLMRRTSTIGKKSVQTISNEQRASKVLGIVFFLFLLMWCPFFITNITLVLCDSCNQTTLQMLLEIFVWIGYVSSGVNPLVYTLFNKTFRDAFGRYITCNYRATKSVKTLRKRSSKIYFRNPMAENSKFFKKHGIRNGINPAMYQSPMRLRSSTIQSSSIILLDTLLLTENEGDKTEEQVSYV
Chain of 5-hydroxytryptamine receptor 1A (P08908 whole entry): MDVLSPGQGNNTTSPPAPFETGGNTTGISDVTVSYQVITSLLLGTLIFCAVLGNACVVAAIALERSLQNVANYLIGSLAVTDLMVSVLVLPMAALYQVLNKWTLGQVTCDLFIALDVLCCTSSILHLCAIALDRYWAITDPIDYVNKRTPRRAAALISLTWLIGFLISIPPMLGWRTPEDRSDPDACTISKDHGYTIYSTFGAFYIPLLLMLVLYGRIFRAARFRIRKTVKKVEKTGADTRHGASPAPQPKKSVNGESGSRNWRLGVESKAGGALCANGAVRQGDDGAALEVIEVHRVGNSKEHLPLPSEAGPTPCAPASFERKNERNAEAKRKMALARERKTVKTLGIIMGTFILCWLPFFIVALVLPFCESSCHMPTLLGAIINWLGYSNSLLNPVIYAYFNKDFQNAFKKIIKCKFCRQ
Chain of D(3) dopamine receptor (P35462 whole entry): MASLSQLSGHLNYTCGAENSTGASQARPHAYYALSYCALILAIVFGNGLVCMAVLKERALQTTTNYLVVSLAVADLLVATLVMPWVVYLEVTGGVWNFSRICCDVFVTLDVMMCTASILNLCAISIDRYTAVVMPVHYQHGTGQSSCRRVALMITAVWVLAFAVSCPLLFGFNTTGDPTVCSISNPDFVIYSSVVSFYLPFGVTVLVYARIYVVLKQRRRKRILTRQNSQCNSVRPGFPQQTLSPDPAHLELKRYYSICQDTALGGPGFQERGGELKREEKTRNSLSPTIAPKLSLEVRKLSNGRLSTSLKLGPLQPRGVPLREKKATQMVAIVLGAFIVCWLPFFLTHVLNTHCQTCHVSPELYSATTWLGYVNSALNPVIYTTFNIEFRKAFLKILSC
Chain of 5-hydroxytryptamine receptor 1B (P28564 whole entry): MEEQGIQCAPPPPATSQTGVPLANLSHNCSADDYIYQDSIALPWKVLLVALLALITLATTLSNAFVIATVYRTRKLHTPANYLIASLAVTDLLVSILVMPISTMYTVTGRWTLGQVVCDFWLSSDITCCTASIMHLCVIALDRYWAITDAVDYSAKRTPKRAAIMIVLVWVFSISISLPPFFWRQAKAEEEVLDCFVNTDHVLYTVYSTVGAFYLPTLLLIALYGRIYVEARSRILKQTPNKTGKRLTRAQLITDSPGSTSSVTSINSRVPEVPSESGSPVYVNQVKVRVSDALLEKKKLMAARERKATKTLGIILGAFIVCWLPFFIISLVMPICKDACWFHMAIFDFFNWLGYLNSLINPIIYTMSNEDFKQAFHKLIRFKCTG
Chain of Mu-type opioid receptor (P35372 whole entry): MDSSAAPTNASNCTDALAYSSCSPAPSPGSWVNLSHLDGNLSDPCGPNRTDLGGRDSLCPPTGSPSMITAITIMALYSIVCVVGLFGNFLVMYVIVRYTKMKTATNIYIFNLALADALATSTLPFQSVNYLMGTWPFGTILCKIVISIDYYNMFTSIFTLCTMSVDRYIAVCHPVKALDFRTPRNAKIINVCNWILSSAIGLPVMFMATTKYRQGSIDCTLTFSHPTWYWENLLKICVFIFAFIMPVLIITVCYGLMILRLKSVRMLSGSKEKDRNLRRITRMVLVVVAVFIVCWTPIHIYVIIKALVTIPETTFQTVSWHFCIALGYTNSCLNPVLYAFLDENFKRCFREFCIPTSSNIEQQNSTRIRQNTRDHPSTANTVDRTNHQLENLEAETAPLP
Chain of MAO-B (P27338 whole entry): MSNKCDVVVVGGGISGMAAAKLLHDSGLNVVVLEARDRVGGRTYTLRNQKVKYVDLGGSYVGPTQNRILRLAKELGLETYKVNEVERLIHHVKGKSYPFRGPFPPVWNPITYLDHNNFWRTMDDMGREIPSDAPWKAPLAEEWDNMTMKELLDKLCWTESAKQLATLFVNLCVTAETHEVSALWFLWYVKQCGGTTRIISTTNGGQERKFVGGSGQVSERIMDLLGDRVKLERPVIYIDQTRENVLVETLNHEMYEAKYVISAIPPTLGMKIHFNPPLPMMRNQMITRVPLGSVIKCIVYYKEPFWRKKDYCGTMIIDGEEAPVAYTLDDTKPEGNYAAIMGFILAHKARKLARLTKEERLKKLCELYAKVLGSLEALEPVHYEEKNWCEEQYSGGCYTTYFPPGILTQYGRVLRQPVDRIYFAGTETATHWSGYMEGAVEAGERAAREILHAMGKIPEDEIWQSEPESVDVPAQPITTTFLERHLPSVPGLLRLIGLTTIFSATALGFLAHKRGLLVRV
Chain of MAO-A (P21397 whole entry): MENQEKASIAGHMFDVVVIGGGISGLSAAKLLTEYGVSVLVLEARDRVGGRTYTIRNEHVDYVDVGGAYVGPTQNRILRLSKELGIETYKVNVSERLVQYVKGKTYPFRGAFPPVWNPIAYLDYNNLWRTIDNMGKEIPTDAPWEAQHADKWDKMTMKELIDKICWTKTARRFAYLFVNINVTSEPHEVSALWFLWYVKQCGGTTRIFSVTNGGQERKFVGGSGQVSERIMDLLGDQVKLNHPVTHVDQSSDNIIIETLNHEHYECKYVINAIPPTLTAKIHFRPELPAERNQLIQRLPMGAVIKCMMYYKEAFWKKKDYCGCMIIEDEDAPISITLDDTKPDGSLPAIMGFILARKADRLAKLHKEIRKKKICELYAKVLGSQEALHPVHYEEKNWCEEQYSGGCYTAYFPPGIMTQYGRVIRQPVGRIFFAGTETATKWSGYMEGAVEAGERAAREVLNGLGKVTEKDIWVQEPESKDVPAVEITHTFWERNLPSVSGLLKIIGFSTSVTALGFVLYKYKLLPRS

Compound: COc1ccc(CNC(=O)c2cc(-c3cc(Cl)cc(Cl)c3)cnc2-c2cccnc2)cc1OC.Cl
- half-life [1]: 54 min
- clearance [2]: 39 mL/min/kg
- bioavailability [3]: 55%
- Kp at 1 h [4]: 0.19

Compound: COc1ccc(CNC(=O)c2cc(-c3cc(F)cc(Cl)c3)cnc2-c2cccnc2)cc1OC
- Ki (Orexin receptor type 2 [5]): 0.6 nM
- Ki [6]: 1090 nM
- Ratio Ki (Homo sapiens): 1810

Compound: Cc1cc(C)cc(-c2cnc(-c3cccnc3)c(C(=O)NCc3ccc(C(F)(F)F)c(F)c3)c2)c1
- Ki (Orexin receptor type 2 [5]): 4.1 nM
- Ki [6]: 236 nM
- Ratio Ki (Homo sapiens): 58

Compound: Cc1cc(C)cc(-c2cnc(-c3cccnc3)c(C(=O)NCc3ccc(F)c(C)c3)c2)c1
- Ki (Orexin receptor type 2 [5]): 18 nM
- Ki [6]: 1100 nM
- Ratio Ki (Homo sapiens): 61

Compound: COc1ccc(CNC(=O)c2cc(-c3cc(Cl)cc(Cl)c3)cnc2-c2cccnc2)cc1OC
- Ki (Orexin receptor type 2 [5]): 0.07 nM
- efflux ratio (MDR1 (P-gp, ABCB1)): 6.4
- IC50 [7]: 292 nM
- IC50 [8]: 2530 nM
- Ki [8]: 866 nM
- inhibition at 10 µM (MAO-B): 31%
- IC50 (Mu-type opioid receptor): 5020 nM
- Ki (Mu-type opioid receptor): 2040 nM
- Ki [6]: 94.5 nM
- inhibition at 0.1 µM (hERG (KCNH2) [9]): 12%
- Cmax [10]: 2300 nM
- inhibition at 10 µM [11]: 1%
- inhibition at 0.01 µM (hERG (KCNH2) [12]): 3%
- IC50 [13]: 6950 nM
- inhibition at 1 µM (hERG (KCNH2) [14]): 17%
- IC50 [15]: 1040 nM
- Ki [15]: 662 nM
- IC50 [16]: 8210 nM
- Ki [16]: 6820 nM
- Ratio (Nucleic Acid): 0.2%
- fraction unbound [17]: 0.032
- inhibition at 10 µM [18]: 4%
- IC50 (D(3) dopamine receptor): 9540 nM
- Ki (D(3) dopamine receptor): 3240 nM
- inhibition at 10 µM (MAO-A): 41%
- inhibition at 10 µM [19]: 24%
- fraction unbound [20]: 0.047
- IC50 (Orexin receptor type 2 [21]): 12 nM
- IC50 [22]: 2400 nM
- Ki [22]: 2280 nM
- logP [23]: 3.6
- AUC [24]: 9 µM·h
- IC50 [25]: 2300 nM
- Ki [25]: 1310 nM
- inhibition at 10 µM (hERG (KCNH2) [26]): 58%

Compound: Cc1cc(C)cc(-c2cnc(-c3cccnc3)c(C(=O)NCc3ccc(N(C)C)cc3)c2)c1
- Ki (Orexin receptor type 2 [5]): 4.8 nM
- Ki [6]: 833 nM
- Ratio Ki (Homo sapiens): 174

Compound: COc1ccc(CNC(=O)c2cc(-c3cc(C)cc(F)c3)cnc2-c2cccnc2)cc1OC
- Ki (Orexin receptor type 2 [5]): 0.8 nM
- Ki [6]: 1070 nM
- Ratio Ki (Homo sapiens): 1340

Compound: Cc1cc(C)cc(-c2cnc(-c3cccnc3)c(C(=O)N(C)Cc3ccc4nccnc4c3)c2)c1
- Ki (Orexin receptor type 2 [5]): 78.5 nM
- Ki [6]: 7250 nM
- Ratio Ki (Homo sapiens): 92

Compound: COc1cccc(CNC(=O)c2cc(-c3cc(C)cc(C)c3)cnc2-c2cccnc2)c1
- Ki (Orexin receptor type 2 [5]): 40.5 nM
- Ki [6]: 3350 nM
- Ratio Ki (Homo sapiens): 83

Compound: COc1ccc(CNC(=O)c2cc(-c3cc(C)cc(C)c3)cnc2-c2cccnc2)cc1
- Ki (Orexin receptor type 2 [5]): 22 nM
- Ki [6]: 2980 nM
- Ratio Ki (Homo sapiens): 135

Compound: Cc1cc(C)cc(-c2cnc(-c3cccnc3)c(C(=O)N(C)Cc3ccc4c(c3)OCO4)c2)c1
- Ki (Orexin receptor type 2 [5]): 580 nM
- Ki [6]: 1900 nM
- Ratio Ki (Homo sapiens): 3.3

Compound: COc1ccc(CNC(=O)c2cc(-c3cc(C(F)(F)F)cc(C(F)(F)F)c3)cnc2-c2cccnc2)cc1OC
- Ki (Orexin receptor type 2 [5]): 121 nM
- Ki [6]: 65000 nM
- Ratio Ki (Homo sapiens): 537

Compound: COc1ccc(CNC(=O)c2cc(-c3cccc(Cl)c3)cnc2-c2cccnc2)cc1OC
- Ki (Orexin receptor type 2 [5]): 1.3 nM
- Ki [6]: 747 nM
- Ratio Ki (Homo sapiens): 574

Compound: Cc1cc(C)cc(-c2cnc(-c3cccnc3)c(C(=O)NCc3ccc4c(c3)CCN4C)c2)c1
- Ki (Orexin receptor type 2 [5]): 3 nM
- Ki [6]: 273 nM
- Ratio Ki (Homo sapiens): 91

Compound: COc1ccc(CNC(=O)c2cc(-c3cc(F)cc(F)c3)cnc2-c2cccnc2)cc1OC
- Ki (Orexin receptor type 2 [5]): 8.3 nM
- Ki [6]: 5150 nM
- Ratio Ki (Homo sapiens): 620

Compound: COc1ccc(CNC(=O)c2cc(-c3cc(C)cc(C)c3)cnc2-c2cccnc2)cc1OC
- Ki (Orexin receptor type 2 [5]): 0.7 nM
- bioavailability [27]: 12%
- Ki [6]: 462 nM
- clearance [28]: 66 mL/min/kg
- Ratio Ki (Homo sapiens): 660

Compound: Cc1cc(C)cc(-c2cnc(-c3cccnc3)c(C(=O)NCc3ccc4c(c3)OCO4)c2)c1
- Ki (Orexin receptor type 2 [5]): 17 nM
- Ki [6]: 3550 nM
- Ratio Ki (Homo sapiens): 208
